Experimental findings from ChEMBL document CHEMBL3124809, “Back pocket flexibility provides group II p21-activated kinase (PAK) selectivity for type I 1/2 kinase inhibitors” (J Med Chem, 2014) are described below.

Each structure is given as a SMILES string. Converted amounts (≈) assume the structure as drawn. The source made the active and inactive calls. No cut-off for these calls is given here. Some results are limits rather than exact numbers.

As usually defined, the inhibition is the relative decrease from the control value, in per cent. By logD is commonly meant lipophilicity at a set pH, counting ionised and neutral species. One may read the IC50 as the midpoint of a concentration-inhibition curve.

Data set [1] is described as follows: Cytotoxicity against human MCF10A cells harboring PIK3CA H1047R mutant cells assessed as reduction in cell viability at 10 uM after 24 to 48 hrs by Celltiter-glo luminescence assay. Format: functional, MCF-10A. The method in brief:
(§1)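 Cells sparsely plated in 96-well plates and allowed to adhere, then given DMSO or compound (0.1, 1, 10, 50 μM) for 24 and 48 h. Metabolically active cells quantified by CellTiter-Glo luminescence. MDA-MB-436 grown in DMEM/10% FBS; MCF10A PIK3CA (one endogenous H1047R allele) in DMEM/F12 with 5% horse serum, insulin, hydrocortisone.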

A short description of data set [2]: Kinetic solubility of the compound. Format: physicochemical. The conditions noted are these: read-out: Kinetic_solubility.
Data set [3] is described as follows: Plasma protein binding in human plasma. Format: ADME, cell-free. The conditions noted are these: read-out: PPB (converted).
The test system of data set [4] is MCF-10A. Description: Antiinvasive activity against human MCF10A cells harboring PIK3CA H1047R mutant assessed as complete wound closure at 0.1 to 50 uM after 40 hrs by matrigel assay. Format: functional, cell-based.
For data set [5], the target named is Serine/threonine-protein kinase PAK 4 (Homo sapiens, UniProt O96013). The conditions noted are these: 0.1 uM.
Sequence of Serine/threonine-protein kinase PAK 4 (O96013 whole entry, looked up): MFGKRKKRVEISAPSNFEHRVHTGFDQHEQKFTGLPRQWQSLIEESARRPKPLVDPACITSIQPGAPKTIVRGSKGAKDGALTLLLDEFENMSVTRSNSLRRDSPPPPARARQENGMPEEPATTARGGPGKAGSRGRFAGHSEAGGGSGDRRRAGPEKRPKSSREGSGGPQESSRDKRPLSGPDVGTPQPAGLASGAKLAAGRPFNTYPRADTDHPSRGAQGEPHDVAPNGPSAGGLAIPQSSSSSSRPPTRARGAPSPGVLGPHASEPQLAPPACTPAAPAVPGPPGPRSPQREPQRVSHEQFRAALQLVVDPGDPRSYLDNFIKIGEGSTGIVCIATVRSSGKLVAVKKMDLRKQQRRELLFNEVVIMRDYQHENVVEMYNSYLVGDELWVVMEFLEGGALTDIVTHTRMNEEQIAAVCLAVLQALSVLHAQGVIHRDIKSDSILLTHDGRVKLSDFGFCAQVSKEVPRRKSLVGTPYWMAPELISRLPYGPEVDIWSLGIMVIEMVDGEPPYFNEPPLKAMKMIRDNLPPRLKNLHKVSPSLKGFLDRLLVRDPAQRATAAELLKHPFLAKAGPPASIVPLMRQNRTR
Data set [6] has as its target T1, Serine/threonine-protein kinase PAK 5 (Homo sapiens, UniProt Q9P286). Description: Inhibition of PAK5 (unknown origin) at 0.1 uM.
Target sequence in this assay (Q9P286 whole entry, looked up): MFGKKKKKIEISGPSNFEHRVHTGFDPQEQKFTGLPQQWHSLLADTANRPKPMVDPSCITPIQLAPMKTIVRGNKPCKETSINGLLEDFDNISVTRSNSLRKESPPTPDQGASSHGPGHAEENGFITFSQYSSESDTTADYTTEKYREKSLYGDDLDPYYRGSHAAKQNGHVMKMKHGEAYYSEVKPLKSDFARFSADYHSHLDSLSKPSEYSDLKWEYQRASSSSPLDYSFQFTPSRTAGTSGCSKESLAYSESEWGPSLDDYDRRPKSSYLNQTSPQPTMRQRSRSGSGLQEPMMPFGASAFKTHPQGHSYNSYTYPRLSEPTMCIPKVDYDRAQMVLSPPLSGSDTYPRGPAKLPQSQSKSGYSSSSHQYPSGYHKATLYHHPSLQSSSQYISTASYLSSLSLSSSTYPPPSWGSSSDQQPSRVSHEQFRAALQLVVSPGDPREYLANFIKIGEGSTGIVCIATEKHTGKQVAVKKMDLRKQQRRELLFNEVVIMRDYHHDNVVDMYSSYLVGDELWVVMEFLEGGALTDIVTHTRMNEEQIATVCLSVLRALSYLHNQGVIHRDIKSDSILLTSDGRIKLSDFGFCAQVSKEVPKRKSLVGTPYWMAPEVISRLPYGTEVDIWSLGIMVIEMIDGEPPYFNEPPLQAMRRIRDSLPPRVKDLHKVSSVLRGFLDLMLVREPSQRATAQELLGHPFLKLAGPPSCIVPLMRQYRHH
Data set [7] can be described thus: Lipophilicity, log D of the compound at pH 7.4. Format: physicochemical. The conditions noted are these: buffer.
In data set [8] the test system is MDA-MB-436. Description: Antiinvasive activity against human MDA-MB-436 cells assessed as reduction of wound density after 80 hrs by matrigel assay. Format: functional, cell-based.
The nature of data set [9]: Antiinvasive activity against human MCF10A cells harboring PIK3CA H1047R mutant assessed as reduction of wound density at 10 uM after 48 hrs by matrigel assay. Format: functional, MCF-10A. Set-up: scale not given: the % may be the effect or the level left.
In data set [10] the target is Mitogen-activated protein kinase kinase kinase kinase 4 (Homo sapiens) (UniProt O95819). Description: Inhibition of MAP4K4 (unknown origin) at 1 uM.
Sequence of Mitogen-activated protein kinase kinase kinase kinase 4 (Homo sapiens) (O95819 2-1239 limits assumed): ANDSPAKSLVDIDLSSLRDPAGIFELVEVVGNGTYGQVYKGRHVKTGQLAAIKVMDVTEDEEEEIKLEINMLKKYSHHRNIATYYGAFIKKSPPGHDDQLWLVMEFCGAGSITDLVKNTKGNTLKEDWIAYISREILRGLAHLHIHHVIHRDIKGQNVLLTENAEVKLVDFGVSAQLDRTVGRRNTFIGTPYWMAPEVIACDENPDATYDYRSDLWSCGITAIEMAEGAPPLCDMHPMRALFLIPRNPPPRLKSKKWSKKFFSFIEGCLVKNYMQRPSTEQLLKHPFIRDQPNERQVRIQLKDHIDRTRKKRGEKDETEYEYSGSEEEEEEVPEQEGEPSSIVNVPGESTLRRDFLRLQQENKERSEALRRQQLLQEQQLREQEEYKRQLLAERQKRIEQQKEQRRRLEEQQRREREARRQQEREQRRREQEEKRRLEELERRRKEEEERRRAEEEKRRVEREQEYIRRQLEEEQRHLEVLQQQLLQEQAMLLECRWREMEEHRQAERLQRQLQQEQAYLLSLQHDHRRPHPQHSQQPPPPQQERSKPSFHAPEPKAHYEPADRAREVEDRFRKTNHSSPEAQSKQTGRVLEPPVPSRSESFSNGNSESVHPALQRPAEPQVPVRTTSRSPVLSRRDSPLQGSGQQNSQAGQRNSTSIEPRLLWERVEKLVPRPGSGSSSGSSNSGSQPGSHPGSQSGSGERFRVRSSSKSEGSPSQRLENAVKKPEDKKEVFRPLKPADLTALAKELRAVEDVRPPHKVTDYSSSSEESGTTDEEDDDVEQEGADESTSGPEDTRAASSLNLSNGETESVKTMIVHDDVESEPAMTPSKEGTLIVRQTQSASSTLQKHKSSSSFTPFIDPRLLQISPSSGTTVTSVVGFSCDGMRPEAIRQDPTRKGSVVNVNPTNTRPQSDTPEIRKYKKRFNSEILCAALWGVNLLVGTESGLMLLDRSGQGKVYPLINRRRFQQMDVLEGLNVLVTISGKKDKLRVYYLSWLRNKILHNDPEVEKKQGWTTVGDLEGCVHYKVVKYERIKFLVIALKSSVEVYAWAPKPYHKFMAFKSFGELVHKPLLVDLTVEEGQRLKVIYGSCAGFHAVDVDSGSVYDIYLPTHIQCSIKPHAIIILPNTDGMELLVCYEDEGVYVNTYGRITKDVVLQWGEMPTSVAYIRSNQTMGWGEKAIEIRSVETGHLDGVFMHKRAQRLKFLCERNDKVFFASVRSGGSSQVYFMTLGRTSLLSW
The target of data set [11] is Serine/threonine-protein kinase PAK 2 (Homo sapiens, UniProt Q13177). Description: Inhibition of PAK2 (unknown origin).
Sequence of Serine/threonine-protein kinase PAK 2 (Q13177 whole entry): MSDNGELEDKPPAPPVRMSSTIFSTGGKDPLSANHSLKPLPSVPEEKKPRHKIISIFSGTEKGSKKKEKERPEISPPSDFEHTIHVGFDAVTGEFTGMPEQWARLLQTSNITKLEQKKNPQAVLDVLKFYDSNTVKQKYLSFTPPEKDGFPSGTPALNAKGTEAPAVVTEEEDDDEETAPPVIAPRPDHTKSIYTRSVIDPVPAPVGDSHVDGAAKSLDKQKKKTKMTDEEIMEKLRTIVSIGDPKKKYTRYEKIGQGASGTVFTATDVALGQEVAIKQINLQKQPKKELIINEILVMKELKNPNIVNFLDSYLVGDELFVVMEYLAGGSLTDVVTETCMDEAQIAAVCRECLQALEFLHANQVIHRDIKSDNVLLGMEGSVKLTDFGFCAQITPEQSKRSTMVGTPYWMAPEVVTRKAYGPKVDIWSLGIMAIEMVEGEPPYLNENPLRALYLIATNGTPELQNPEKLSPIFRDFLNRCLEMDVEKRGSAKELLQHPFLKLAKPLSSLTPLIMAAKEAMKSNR
Data set [12] is described as follows: Thermodynamic solubility of the compound. Format: physicochemical. The conditions noted are these: read-out: Therm_solubility.
Data set [13] deals with T1, Serine/threonine-protein kinase PAK 5. Description: Inhibition of PAK5 (unknown origin).
Target sequence in this assay (Q9P286 whole entry): as the sequence (Q9P286 whole entry, looked up) above
Data set [14] can be described thus: Antiinvasive activity against human MDA-MB-436 cells assessed as reduction of wound density at 1 uM after 80 hrs by matrigel assay. Format: functional. Also noted: scale not given: the % may be the effect or the level left.
Data set [15] has as its system MCF-10A. Description: Cytotoxicity against human MCF10A cells harboring PIK3CA H1047R mutant cells assessed as reduction in cell viability at 50 uM after 24 to 48 hrs by Celltiter-glo luminescence assay. Format: functional, cell-based. The method in brief:
as §1
(In general: In ATP-based viability assays light output follows the ATP content of the culture.)

Data set [16] in a line: Cytotoxicity against human MDA-MB-436 cells assessed as reduction in cell viability at 10 uM after 24 to 48 hrs by Celltiter-glo luminescence assay. Format: functional. The method in brief:
as §1

Data set [17] in a line: Antimigratory activity in human MCF10A cells harboring PIK3CA H1047R mutant assessed as reduced wound density at >10 uM after 20 hrs by wound healing assay. Format: functional, MCF-10A. Set-up: scale not given: the % may be the effect or the level left. The procedure, abridged: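 Monolayer of 40 000 cells per well, grown overnight, scratched with WoundMaker, washed twice with warm medium, then given medium with DMSO or compound (0.1, 1, 10, 50 μM). Relative wound density from phase-contrast time-lapse images, collected and quantified every 2 h on IncuCyte.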

`COCCNc1nc2ccc(C#CC3(O)CCCCC3)cc2n1-c1ccnc(N)n1`: the Activity in data set [1] was 50%; in data set [8] it was “Dose-dependent effect”; in data set [9], 50%; in data set [14], 50%; in [16] it was 50%; in data set [17], 50%. Moreover, the solubility kinetic in data set [2] was 30 µM (≈ 12.2 µg/mL). Moreover, in data set [3], the fraction unbound was 0.04. In addition, the outcome in data set [4] and in data set [15] was Active. The inhibition is above 60% in [5], above 60% in data set [6] and -4% in data set [10]. For the same compound, the logD in [7] is 3.6. Moreover, the IC50 is 970 nM in data set [11] and 126 nM in [13]. Also, in data set [12], the solubility thermodynamic was determined as 6.3 µM (≈ 2.56 µg/mL).
